Bioassay records (PubChem)
This is a sample that favours compounds with a hit; in the whole collection about 1.9% have one here.
LEDGF integ inh = blockers of LEDGF/p75-dependent integrase strand transfer – biochemical, TR-FRET, high throughput, primary screen | 0.64% of 370,000 active | TR-FRET IN-LEDGF/p75 DNA integration, Eu/Cy5 | AID 743269, 2014 | inhibition, % at 3.7 µM;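 active = inhibition above the screen-wide mean plus 3 SD, cut at about 13% in these data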;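 also: signal is the Cy5 over europium emission ratio at 671 and 618 nm; 0% = plate median of compound wells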
TDP2 absorb = human TDP2 enzyme inhibitors, primary screen, biochemical, epi absorbance, recombinant enzyme; T5PNP hydrolysis, p-nitrophenol absorbance 415 nm; inhibition, % at 12.8 µM; 0.34% of 370,000 active; AID 720702, 2013;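 active = inhibition above the mean of all tested compounds plus 3 SD, set per campaign, cut at about 25% in these data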;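 also: 0% = DMSO with enzyme and 100% = buffer with substrate but no TDP2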
Target sequence (O95551 whole entry, looked up): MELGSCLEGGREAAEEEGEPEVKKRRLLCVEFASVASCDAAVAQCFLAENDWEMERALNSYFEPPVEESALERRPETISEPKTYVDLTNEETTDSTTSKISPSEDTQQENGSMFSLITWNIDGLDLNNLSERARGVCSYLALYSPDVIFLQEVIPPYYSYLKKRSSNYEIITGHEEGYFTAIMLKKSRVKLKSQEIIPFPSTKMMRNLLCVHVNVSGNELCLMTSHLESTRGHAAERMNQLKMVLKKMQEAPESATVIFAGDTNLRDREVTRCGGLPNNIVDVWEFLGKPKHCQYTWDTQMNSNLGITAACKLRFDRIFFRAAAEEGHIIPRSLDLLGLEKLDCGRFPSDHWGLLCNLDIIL
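Assay system: Recombinant human TDP2 | Quantity: 120 nM TDP2 per well | Incubation: 2 h at 37 °C | Signal: Epi absorbance | Evaluation: Percent inhibition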
UHRF1 MBD2 ctr = UHRF1 methylated DNA binding inhibitors, primary screen, counter-screen for MBD2 inhibitor project, biochemical, TR-FRET, human UHRF1, single concentration. UHRF1 binding to methylated oligo. E3 ubiquitin-protein ligase UHRF1 (Homo sapiens), Q96T88. 0.75% of 370,000 active. inhibition, % at 4.4 µM. AID 687016, 2013; in the data active = inhibition above about 21%;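 also: UHRF1 SRA domain binding a hemimethylated CpG hairpin DNA probe; 0% = median of test compound wells and 100% = reference inhibitor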
Rin1 Abl inh = inhibitors of Rin1-Abl protein binding, primary screen, biochemical, TR-FRET | Tyrosine-protein kinase ABL1 (Homo sapiens) + Ras and Rab interactor 1 (Homo sapiens), … | inhibition, % at 7.35 µM | 0.4% of 360,000 active; in the data active = inhibition above about 5%, passing the limit was not always enough
MBD2 inh = inhibitors of MBD2 binding to methylated DNA, primary screen, biochemical, TR-FRET, DNA-binding domain, human | inhibition, % at 4.4 µM | Methyl-CpG-binding domain protein 2 (Homo sapiens), Q9UBB5 | MBD2 binding to methylated oligonucleotide | 0.31% of 370,000 active; in the data active = inhibition above about 13%
Numbers without * were called inactive.

COCC1CCCCN1C(=O)c1cccc(OC2CCN(S(C)(=O)=O)CC2)c1 (configuration not stated) was read as LEDGF integ inh -3, TDP2 absorb 17, UHRF1 MBD2 ctr 31*, Rin1 Abl inh 0 and MBD2 inh 3.
O=C(Nc1ccc(F)c(F)c1)C1CCN(S(=O)(=O)c2cccs2)CC1 was read as LEDGF integ inh -8, TDP2 absorb -10, UHRF1 MBD2 ctr 31*, Rin1 Abl inh 0 and MBD2 inh 4.
`CC(C)(C)OC(=O)N1CCC(CNC(=O)c2cccs2)CC1` gave LEDGF integ inh 1, TDP2 absorb 6, UHRF1 MBD2 ctr 15, Rin1 Abl inh 2 and MBD2 inh -1.
C=CC#CC[N+]1(CC#Cc2ccccc2)CCOCC1 was read as LEDGF integ inh -5, TDP2 absorb -4, UHRF1 MBD2 ctr 18, Rin1 Abl inh 1 and MBD2 inh 20*.
`COc1cc(OC)c(C(=O)O/N=C(\N)c2ccc(C)cc2)cc1OC` gave LEDGF integ inh -5, TDP2 absorb -3, UHRF1 MBD2 ctr 3, Rin1 Abl inh 4 and MBD2 inh 3.
`COC(=O)[C@]1(Sc2ccccc2)CC(=O)N[C@@H]1c1ccccc1` gave LEDGF integ inh 4, TDP2 absorb -2, UHRF1 MBD2 ctr -2 and MBD2 inh -7.
`Cc1ccccc1NC(=O)Cn1nnc(-c2ccncc2)n1` gave LEDGF integ inh -4, TDP2 absorb 6, UHRF1 MBD2 ctr 2 and MBD2 inh 2.
O=C1CCCN1CC1CCCN(Cc2nc(COc3ccccc3)no2)C1 (configuration not stated) was read as LEDGF integ inh 0, TDP2 absorb -2, UHRF1 MBD2 ctr 23*, Rin1 Abl inh -2 and MBD2 inh 2.
Screening CCCc1nc2c(Cl)cc(C(F)(F)F)cn2c1Cc1ccc(OC)cc1C returned LEDGF integ inh -1, TDP2 absorb 3, UHRF1 MBD2 ctr 22* and MBD2 inh 6.
Screening O=C(NC1CCCCC1)C(C1CC1)n1c(=O)c(-c2ccco2)nc2ccccc21 (configuration not stated) returned LEDGF integ inh 2, TDP2 absorb 4, UHRF1 MBD2 ctr -6 and MBD2 inh -5.
For COc1cc(NC(=O)CN2C(=O)COc3ccccc32)cc(OC)c1 the results were LEDGF integ inh -4, TDP2 absorb 6, UHRF1 MBD2 ctr 21*, Rin1 Abl inh 4 and MBD2 inh -3.
For O=C(Nc1ccc(NC(=O)c2ccco2)c(Cl)c1)c1ccccc1 the results were LEDGF integ inh -3, TDP2 absorb -3, UHRF1 MBD2 ctr 42*, Rin1 Abl inh 0 and MBD2 inh 3.
Screening COC(=O)c1ccc2nc(C3CCCCC3)c(CC(C)(C)C)n2c1 returned LEDGF integ inh -4, TDP2 absorb -5, UHRF1 MBD2 ctr 21*, Rin1 Abl inh 3 and MBD2 inh 0.
For CS(=O)(=O)N(CC(=O)NCCc1ccccc1)c1cccc([N+](=O)[O-])c1 the results were LEDGF integ inh 4, TDP2 absorb -1, UHRF1 MBD2 ctr -3, Rin1 Abl inh 2 and MBD2 inh 1.
`COCCn1c(-c2ccccc2)nc2oc3cc(OC)ccc3c(=O)c2c1=O` gave LEDGF integ inh -2, TDP2 absorb -4, UHRF1 MBD2 ctr 1, Rin1 Abl inh -2 and MBD2 inh 2.
`COc1cc(/C=N/NC(=O)c2cc(C)oc2C)ccc1OCc1ccccc1` gave LEDGF integ inh 84*, TDP2 absorb 3, UHRF1 MBD2 ctr -2, Rin1 Abl inh 3 and MBD2 inh -2.
For Cc1ccc(N(C(=O)c2snc(C(N)=O)c2N)C(C(=O)NC2CCCC2)c2ccc(C)o2)cc1 (configuration not stated) the results were LEDGF integ inh 5, TDP2 absorb 2, UHRF1 MBD2 ctr -3, Rin1 Abl inh 3 and MBD2 inh 2.
Screening CC[n+]1ccc(/C=C2\Sc3ccccc3N2CCCS(=O)(=O)[O-])c2ccccc21 returned LEDGF integ inh 2, TDP2 absorb 6, UHRF1 MBD2 ctr -9, Rin1 Abl inh -4 and MBD2 inh -10.
